Like-named read-outs stand apart in the source and are kept apart here.
Legend:
LmbB2 [1] = biological target: T1, LmbB2 (Streptomyces lincolnensis, UniProt Q54355); experiment: EPR analysis of the ferrous LmbB2-nitrosyl; conditions: 20 mM ligand; for EPR spectroscopic change compared with E-NO· alone: negative controls; for gave (average g value) of E-NO· complex after addition of ligand: 50 K, E-NO· alone gave = 2.030
Outline: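 His6-tagged LmbB2 expressed in E. coli BL21(DE3) with δ-aminolevulinic acid and ferrous ammonium sulfate, then Ni-affinity purified. 200 µM argon-saturated enzyme reduced anaerobically with 1 mM sodium dithionite, then exposed to excess NO from diethylamine NONOate in a sealed O2-free vial. Phenolic ligands added at 20 mM final. Samples frozen in liquid nitrogen. X-band EPR at 9.4 GHz, 100 kHz modulation, 50 K, 0.05 mW.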

LmbB2 [2] = biological target: T1, LmbB2; experiment: Isothermal titration calorimetry; assay type: binding
LmbB2 [3] = biological target: T1, LmbB2; assay type: biochemical
LmbB2 [4] = biological target: T1, LmbB2; experiment: Oxygen production; assay type: biochemical; conditions: substrate concentration exceeding 200 µM, 1 mM H2O2
LmbB2 [5] = biological target: T1, LmbB2; experiment: LmbB2 catalytic reaction with H2O2, product analysis by HPLC; assay type: biochemical; conditions: after normalizing for the percentage of substrate conversion
[6] = ^18O-enriched H2O2 (≥ 90% ^18O), normal water
[7] = ^18O-enriched water (88% ^18O), normal H2O2
[8] = ^18O-enriched water (88% ^18O), normal H2O2, listed as Tyrosine
[9] = ITC, 100 mM KPi, 50 mM NaCl, pH 8, 20 °C
[10] = ^18O-enriched H2O2 (≥ 90% ^18O), normal water, listed as 3-Fluoro-L-tyrosiTane
[11] = ^18O-enriched water (88% ^18O), normal H2O2, listed as 3-Fluoro-L-tyrosiTane

In the case of `CC(C)(C)OC(=O)N[C@@H](Cc1ccc(O)cc1)C(=O)O` [N-boc-L-tyrosine], the “EPR spectroscopic change compared with E-NO· alone” value (LmbB2 [1]) is reported as “no significant EPR spectroscopic change”.
`N[C@@H](Cc1ccc(O)cc1)C(=O)O` [compound 1, L-tyrosine] was tested, and the “gave (average g value) of E-NO· complex after addition of ligand” value (“gave (average g value) of E-NO· complex” for short) (LmbB2 [1]) was 2.027, the Kd (LmbB2 [2]) was 1.35 ± 0.03 µM and the “Hydroxylation product ^16O/^16O” value (LmbB2 [3]; [6]) was 7.2 ± 0.3%. For the same molecule, the “Hydroxylation product ^16O/^18O” value (LmbB2 [3]; [6]) was “over 90%”, the “Hydroxylation product ^16O/^18O” value (LmbB2 [3]; ^18O-enriched H2O2 (≥ 90% ^18O), normal water, listed as Tyrosine) was 92.8 ± 0.3% and the “Hydroxylation product ^16O/^16O” value (LmbB2 [3]; [7]) was 87.7%. The “Hydroxylation product ^16O/^18O” value (LmbB2 [3]; [7]) was 11.2%, the “Hydroxylation product ^18O/^18O” value (LmbB2 [3]; [7]) was 1.0 ± 0.1% and the “Hydroxylation product ^16O/^16O” value (LmbB2 [3]; [8]) was 87.7 ± 0.9%. For the same molecule, the “Hydroxylation product ^16O/^18O” value (LmbB2 [3]; [8]) was 11.2 ± 0.8% and the “rate of oxygen formation” value (LmbB2 [4]) was “zero”.
In the case of `N[C@@H](Cc1ccccc1)C(=O)O` [compound 2, L-phenylalanine], the “gave (average g value) of E-NO· complex” value (LmbB2 [1]) is reported as 2.027 and the Kd (LmbB2 [2]) is reported as 318 ± 8 µM.
In the case of `COc1ccc(C[C@H](N)C(=O)O)cc1` [compound 3, O-methyl-L-tyrosine], the “gave (average g value) of E-NO· complex” value (LmbB2 [1]) is reported as 2.026 and the Kd (LmbB2 [2]; [9]) is reported as 1290 ± 140 µM.
In the case of `N[C@@H](Cc1ccc(O)c([N+](=O)[O-])c1)C(=O)O` [compound 4, 3-nitro-L-tyrosine], the KD (LmbB2 [2]; [9]) is reported as “no detectable thermal change”.
For `N[C@@H](Cc1ccc(O)c(F)c1)C(=O)O` [compound 5, 3-fluoro-L-tyrosine], the Kd (LmbB2 [2]) was 22.2 ± 1.1 µM, the “binding affinity weaker than the native substrate” value (LmbB2 [2]; KD of analog versus L-tyrosine (1)) was “around 16 fold” and the “ratio of 1a formation among substrates 5, 6 and 7” value (from here on “ratio”) (LmbB2 [5]) was 4.5. The “Dehalogenation and Hydroxylation product (1a) ^16O/^16O” value (LmbB2 [3]; [6]) was 30.3 ± 1.0%, the “Dehalogenation and Hydroxylation product (1a) ^16O/^18O” value (LmbB2 [3]; [6]) was 69.7% and the “Hydroxylation product ^16O/^16O” value (LmbB2 [3]; [6]) was 15.5 ± 0.2%. The “Hydroxylation product ^16O/^18O” value (LmbB2 [3]; [6]) was 84.5%, the “Dehalogenation and Hydroxylation product (1a) ^16O/^18O” value (LmbB2 [3]; [10]) was 69.7 ± 1.0% and the “Hydroxylation product ^16O/^18O” value (LmbB2 [3]; [10]) was 84.5 ± 0.2%. The “Dehalogenation and Hydroxylation product (1a) ^16O/^16O” value (LmbB2 [3]; [7]) was 36.2%, the “Dehalogenation and Hydroxylation product (1a) ^16O/^18O” value (LmbB2 [3]; [7]) was 51.5% and the “Dehalogenation and Hydroxylation product (1a) ^18O/^18O” value (LmbB2 [3]; [7]) was 12.3%. For the same molecule, the “Hydroxylation product ^16O/^16O” value (LmbB2 [3]; [7]) was 57.3%, the “Hydroxylation product ^16O/^18O” value (LmbB2 [3]; [7]) was 35.8% and the “Hydroxylation product ^18O/^18O” value (LmbB2 [3]; [7]) was 6.9%. The “Dehalogenation and Hydroxylation product (1a) ^16O/^16O” value (LmbB2 [3]; [11]) was 36.2 ± 0.9%, the “Dehalogenation and Hydroxylation product (1a) ^16O/^18O” value (LmbB2 [3]; [11]) was 51.5 ± 0.7% and the “Dehalogenation and Hydroxylation product (1a) ^18O/^18O” value (LmbB2 [3]; [11]) was 12.3 ± 1.2%. The “Hydroxylation product ^16O/^16O” value (LmbB2 [3]; [11]) was 57.3 ± 1.6%, the “Hydroxylation product ^16O/^18O” value (LmbB2 [3]; [11]) was 35.8 ± 1.6% and the “Hydroxylation product ^18O/^18O” value (LmbB2 [3]; [11]) was 6.9 ± 0.7%. The “rate of oxygen formation” value (LmbB2 [4]) was about 10 min⁻¹.
For `N[C@@H](Cc1ccc(O)c(Cl)c1)C(=O)O` [compound 6, 3-chloro-L-tyrosine], the Kd (LmbB2 [2]) was 346 ± 2 µM and the “ratio” value (LmbB2 [5]) was 1.3.
In the case of `N[C@@H](Cc1ccc(O)c(I)c1)C(=O)O` [compound 7, 3-iodo-L-tyrosine], the Kd (LmbB2 [2]) is reported as 7820 ± 180 µM and the “ratio” value (LmbB2 [5]) is reported as 1.
With `Cc1ccc(O)cc1` [p-cresol] the “EPR spectroscopic change compared with E-NO· alone” value (LmbB2 [1]) was “no significant EPR spectroscopic change”.

Reference: PMC6660019 (ACS catalysis, 2019)
